From PubChem
S100A4 MyoIIA: inhibitors of human S100A4 binding to myosin IIA peptide; S100A4/TAMRA-MyoIIA peptide fluorescence polarization; 0.14% of 360,000 active; inhibition, % at 10.7 µM; P26447;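 active = mean inhibition of at least 70% across replicates, with every replicate also reaching that level; inconclusive = mean inhibition reaches 70% but some replicates fall short; inactive = mean inhibition below 70%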
Target sequence (P26447 whole entry, looked up): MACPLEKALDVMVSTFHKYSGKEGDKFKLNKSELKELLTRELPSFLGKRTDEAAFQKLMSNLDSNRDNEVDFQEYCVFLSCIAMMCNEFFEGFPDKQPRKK
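Compound dosing: one dose per compound; test system: human S100A4 monomer with TAMRA-labelled myosin IIA peptide; probe or stimulus: TAMRA-labelled myosin IIA heavy-chain peptide probe, 5 nM; medium: HEPES buffer with Ca2+, pH 7.2; schedule: 5 min incubation before reading; benchmarks: neutral control DMSO, positive control TFP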
FGF22 binding-1: FGF22 (human) thermal shift binding. activity (Tm shift, normalised), % at 9.99 µM. Q9HCT0. recombinant FGF22 thermal shift, SYPRO orange fluorescence; percent of sucrose octasulfate shift, DMSO zero. AID 651658. 1.5% of 340,000 active;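 active = mean Tm shift, scaled 0 neutral to 100 positive control, at about 1.3% or above, every replicate too, limit read from the data; inconclusive = no clear call, values can overlap the other calls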
SIRT5 block: inhibitors of human sirtuin-5 desuccinylase | AID 652115 | Purified SirT5, succinyl-peptide AMC, trypsin-coupled fluorescence | 1.1% of 330,000 active | Q9NXA8 | inhibition, % at 15 µM; in the data active = inhibition above about 15%; inconclusive = no clear call, values can overlap the other calls
miR-122 sensor: blocks miR-122 activity in Huh7 sensor cells; activation (reporter increase), % at 12.5 µM; 0.3% of 340,000 active; Huh7 miR-122 Renilla luciferase sensor, 48 h; neutral wells = 0, positive control = 100;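 active = mean replicate activation score at least 90 and every replicate individually at or above 90; inconclusive = only one of the two criteria met; inactive = neither criterion met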;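 note: higher luciferase means less miR-122 activity so hits act as miR-122 inhibitors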
E-sel inducer: E-selectin induction on HUVECs. HUVEC E-selectin immunofluorescence imaging; normalized: neutral wells 0, TNF-alpha wells 100. P16581. AID 686992. 0.37% of 260,000 active. activation, % at 7.58 µM;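 active = mean E-selectin-positive cell signal at least 10% of the positive control, reached in at least 60% of replicates, without over 20% cell loss; inconclusive = no rule given, readout overlaps actives, possibly toxicity-flagged; inactive = the rest, including those meeting only one limit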
Target sequence (P16581 whole entry, looked up): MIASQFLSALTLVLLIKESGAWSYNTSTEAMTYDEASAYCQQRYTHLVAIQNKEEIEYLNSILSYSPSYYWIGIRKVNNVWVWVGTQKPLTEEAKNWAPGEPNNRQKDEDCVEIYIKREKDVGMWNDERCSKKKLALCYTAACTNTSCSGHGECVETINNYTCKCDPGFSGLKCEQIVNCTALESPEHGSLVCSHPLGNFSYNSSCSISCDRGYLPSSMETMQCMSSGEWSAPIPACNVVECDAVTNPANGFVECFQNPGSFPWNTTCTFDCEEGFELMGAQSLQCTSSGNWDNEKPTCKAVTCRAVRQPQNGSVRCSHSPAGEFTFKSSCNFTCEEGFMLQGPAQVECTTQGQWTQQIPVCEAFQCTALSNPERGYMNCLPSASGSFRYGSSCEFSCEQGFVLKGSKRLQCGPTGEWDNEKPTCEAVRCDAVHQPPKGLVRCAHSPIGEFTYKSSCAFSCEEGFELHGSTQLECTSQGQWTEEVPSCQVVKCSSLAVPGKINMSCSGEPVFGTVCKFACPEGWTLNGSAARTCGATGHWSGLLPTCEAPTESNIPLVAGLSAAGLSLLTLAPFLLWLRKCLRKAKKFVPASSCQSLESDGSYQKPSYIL
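System: HUVEC, human umbilical vein endothelial cells; quantity: 3,000 cells/well; buffer or medium: EGM-2 medium, gelatin-coated wells; dosing: single-point compound dose; detection: immunofluorescence imaging; evaluation: % PE-positive cells; benchmarks: TNF-alpha, DMSO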
FGF22 binding-2: binds human FGF22 shifting its melting temperature. shares compounds with FGF22 binding-1. recombinant FGF22 thermal shift, SYPRO orange fluorescence. thermal shift activity, °C (ΔTm) at 38 µM. 2% of 1,000 active. AID 720646;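 active = fitted rise in melting shift crosses a set limit at or below the top valid dose tested; inconclusive = flat fit at mid-level activity, or a poor quality fit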
SYPRO no-protein: counter-screen for FGF22 binders: compound-only thermal shift, no protein. shares compounds with FGF22 binding-1. compound-only SYPRO orange thermal shift counter-screen. AC50, µM (highest dose often 38 µM). 2% of 1,000 active. AID 743019;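 active = rising signal whose fitted curve reaches the 0.54 level within the top valid dose, showing a melting point, actives reach about 13 µM in these data; inactive = the rest, including activity in the opposite direction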; note: value is where the raw curve crosses a fixed level and not half-maximal
A number is an active result; . = inactive; ? = inconclusive; / = no result given; ! = a repeat was not active. Hits are enriched below; roughly 2.5% of the tested compounds scored in any of these assays.

SMILES	S100A4 MyoIIA	FGF22 binding-1	SIRT5 block	miR-122 sensor	E-sel inducer	FGF22 binding-2	SYPRO no-protein
COc1ccc(NC(=O)N[C@H]2CC[C@@H](CCn3cc(-c4ccc(OC)cc4)nn3)O[C@@H]2CO)cc1	.	1.3	.	/	.	.	.
O=C(Nc1cccc(C(F)(F)F)c1)c1cccc(NS(=O)(=O)c2ccc(O)c(C(=O)O)c2)c1	.	1.7	.	.	.	.	.
Cc1cccc(S(=O)(=O)N2CCCCN3[C@@H](CO)[C@@H](c4ccc(C#C[C@H](C)O)cc4)[C@@H]3C2)c1	.	1.3	.	.	.	.	.
COC(=O)C[C@H]1C[C@H]2c3cc(NC(=O)Nc4ccc(F)cc4)ccc3O[C@H]2[C@H](CO)O1	/	.	/	.	.	/	/
CCC1CCCCN1C(=O)CCNC(=O)Cn1cnc2ccccc2c1=O (centres undefined)	.	1.4	.	.	.	.	.
CO[C@H]1CN(C)C(=O)c2ccc(NC(=O)Nc3ccccc3)cc2OC[C@@H](C)N(C(=O)CN(C)C)C[C@@H]1C	/	/	/	.	.	/	/
CCCCNC(=O)c1onc(CSc2ccc(C(C)C)cc2)c1C(=O)O	.	1.5	.	.	.	.	.
C[C@@H]1CN([C@@H](C)CO)C(=O)CCCn2nncc2CO[C@@H]1CN(C)S(=O)(=O)c1ccc(F)cc1	.	1.3!	.	.	.	.	.
C[C@H](CO)N1C[C@H](C)[C@H](CN(C)C(=O)Nc2ccc3c(c2)OCO3)Oc2cc(C3=CCCCC3)ccc2S1(=O)=O	.	1.6	.	.	.	.	11.2µM
COc1ccc(CN(C)C[C@@H]2Oc3ccc(NC(=O)NC(C)C)cc3C(=O)N([C@H](C)CO)C[C@@H]2C)cc1	.	73.0	.	.	.	.	.
CC(C)N(C[C@H]1N[C@H](CO)[C@H]1c1ccccc1)S(=O)(=O)c1ccccc1	.	1.4	.	.	.	.	.
Cc1nc(Oc2ccccc2)c2ccsc2n1	.	1.4	.	.	.	.	.
O=C(Nc1cccc(-c2cnc3ccccc3n2)c1)c1ccncc1	.	1.3	.	/	.	.	.
CCCCNC(=O)C1c2cc(OC)c(OC)cc2C(=O)N(C)C1c1cccs1 (centres undefined)	.	3.6	.	.	/	.	.
CC(C)NC(=O)N1[C@H](CO)[C@H](c2ccccc2-c2ccc(F)cc2)[C@@H]1C#N	.	1.8	.	/	.	.	.
O=C(c1cccc(F)c1)N1C[C@H]2[C@@H](c3ccccc31)[C@@H](CO)N2C(=O)c1ccccn1	.	3.3	.	.	.	.	.
C[C@@H]1CN([C@H](C)CO)C(=O)c2cc(NC(=O)Nc3ccc(F)cc3)ccc2O[C@@H]1CN(C)Cc1ccncc1	.	.	.	.	.	/	/
O=C(O)CCS(=O)(=O)Cc1ccccc1Cl	.	.	.	.	/	/	/
C[C@H]1CN([C@@H](C)CO)S(=O)(=O)c2ccc(C#Cc3ccncc3)cc2O[C@H]1CN(C)C(=O)Nc1ccc2c(c1)OCO2	.	1.4	.	.	.	.	.
O=CN1CCC(=O)N(Cc2ccccc2)c2ccccc21	/	/	/	.	/	/	/
CN(C)S(=O)(=O)c1cccc(NC(=S)N/N=C/c2cccc(O)c2)c1	.	.	.	.	/	/	/
O=C(O)c1ccc(O)cc1O	.	.	/	.	/	/	/
CO[C@@H]1CN(C)C(=O)c2cc(NC(=O)c3ccccc3)ccc2OC[C@@H](C)N(C(=O)CN(C)C)C[C@H]1C	/	/	/	.	.	/	/
O=c1oc(-c2ccc(O)c(O)c2)cc2cc(O)cc(O)c12	.	1.5	/	.	/	.	.
O=c1cc[nH]c2ccc(Cl)cc12	.	72.0	/	/	.	.	.
SMILES	S100A4 MyoIIA	FGF22 binding-1	SIRT5 block	miR-122 sensor	E-sel inducer	FGF22 binding-2	SYPRO no-protein
O=C(Cc1ccccc1)N1CC2(C1)[C@H](c1ccccc1)[C@H](CO)N2C(=O)Cc1ccccc1	.	.	.	/	.	/	/
CC(C)(C)[S@@](=O)N1Cc2cc(C(=O)NC3CCCCC3)nc(-c3cccc(Br)c3)c2[C@H]1CCO	.	.	.	/	.	/	/
CC(C)(C)c1ccc(S(=O)(=O)NC(=O)C2(C)CCN2C(=O)CC2CCCCC2)cc1 (centres undefined)	.	.	.	.	.	/	/
O=C(CCc1ccc(O)cc1)c1c(O)cc(O)cc1O	.	2.8	/	/	.	.	2.9µM
C[C@H]1CN([C@@H](C)CO)C(=O)c2cccc(NS(C)(=O)=O)c2O[C@H]1CN(C)C(=O)Nc1cccc2ccccc12	.	.	.	.	.	/	/
COc1cc(/C=N/NC(=O)c2ccccc2)ccc1O	.	.	.	.	/	/	/
C[C@@H]1CN([C@H](C)CO)C(=O)c2cccc(NS(=O)(=O)c3cccs3)c2O[C@@H]1CN(C)S(C)(=O)=O	.	.	.	.	.	/	/
COc1ccc(N(C)S(=O)(=O)c2ccc(C)cc2)c([N+](=O)[O-])c1	.	.	/	/	/	/	/
O=C(C[C@@H]1CC[C@@H]2[C@H](COC[C@@H](O)CN2S(=O)(=O)c2cccc(F)c2)O1)Nc1ccc(-c2ccccc2)cc1	.	1.8	.	.	.	.	.
Cc1ccc(-c2nnn(CC(=O)NCCc3ccc4c(c3)OCO4)n2)cc1	.	8.9	.	.	/	.	.
O=S(=O)(NCCc1ccccc1)c1ccc(F)cc1Br	.	.	/	?	.	/	/
Cc1ccc(NC(=O)c2sc3ncn(CC(=O)N4CCN(c5ccccn5)CC4)c(=O)c3c2C)cc1F	.	1.4	.	.	/	.	.
CN(C)c1ccc(/C=N/NC(=O)c2ccc3nc[nH]c3c2)cc1	.	.	.	.	.	/	/
C[C@@H]1CN([C@H](C)CO)S(=O)(=O)c2ccc(C#CC3CCCC3)cc2O[C@@H]1CN(C)C(=O)Cc1ccccc1	.	.	.	.	.	/	/
O=C(Nc1ccc(-c2ccccc2)cc1)[C@@H]1[C@@H](CO)[C@@H]2Cn3c(cccc3=O)[C@@H]2N1CC1CCCCC1	.	.	.	.	.	/	/
